ChEMBL document CHEMBL2346564, “Synthesis and biological evaluation of nitric oxide releasing derivatives of 6-amino-3-n-butylphthalide as potential antiplatelet agents” (Bioorg Med Chem Lett, 2013)
Converted amounts (≈) assume the structure as drawn.

Legend:
[1] = Antiplatelet activity in rabbit platelet rich plasma assessed as inhibition of ADP-induced platelet aggregation at 0.1 mM incubated for 5 mins prior to ADP challenge measured after 5 mins by Born's turbidimetric method relative to control; type: functional; conditions: Oryctolagus cuniculus
Summary of the method: (§1)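 Rabbit platelet-rich plasma, adjusted with platelet-poor plasma (centrifuged 3000 rpm, 10 min, room temperature) to 400–450 × 10⁹ platelets/L and used within 3 h of blood collection. PRP pre-incubated with vehicle or compound (0.1 mM) for 5 min at 37 °C, then ADP 10 μM added. Maximum aggregation rate recorded over 5 min by Born turbidimetry. Inhibition (%) = 100% − MAR(compound)/MAR(vehicle). Mean ± SD, n = 6.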

[2] = Induction of nitric oxide release in phosphate buffer assessed as nitrite level at 0.1 mM measured every 15 mins for 120 mins followed by every 30 mins for 180 mins by Griess assay; type: physicochemical; conditions: 100 µM
Summary of the method: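 Compound at 0.1 mM in phosphate buffer solution, kept at room temperature for 15–300 min. Sampled every 15 min up to 120 min, then every 30 min. Samples mixed with sulfanilamide and N-(1-naphthyl)ethylenediamine dihydrochloride and held 5–10 min at room temperature in the dark. Absorbance read at 540 nm and converted to nitrite (μmol/L) with a nitrite standard curve. Intra-group variation under 10%.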

[3] = Antiplatelet activity in rabbit platelet rich plasma assessed as inhibition of ADP-induced platelet aggregation at 0.1 mM incubated for 5 mins prior to ADP challenge measured after 5 mins by Born's turbidimetric method in presence of hemoglobin relative to control; type: functional; conditions: Oryctolagus cuniculus; summary of the method: as §1
[4] = system: Platelet; experiment: Ratio of compound activity to 6-amino 3-n-butylphthalide activity for inhibition of ADP-induced platelet aggregation in rabbit platelet rich plasma at 0.1 mM; type: functional, Oryctolagus cuniculus
[5] = system: Platelet; experiment: Ratio of compound activity to 3-n-butylphthalide activity for inhibition of ADP-induced platelet aggregation in rabbit platelet rich plasma at 0.1 mM; type: functional, Oryctolagus cuniculus
[6] = Aqueous solubility of the compound in normal saline after 5 hrs by UV-spectrophotometric analysis; conditions: normal saline (aqueous solubility, as described)

| Activity [2] [µmol/L] | solubility at 5 h [6] [µM] | SMILES | inhibition at 100 µM [1] [%] | inhibition at 100 µM [3] [%] | Ratio [4] | Ratio [5] |
| --- | --- | --- | --- | --- | --- | --- |
| – | – | CCCCC1OC(=O)c2cc(N)ccc21 (configuration not stated) | 18.4 | – | – | – |
| 3.67 | – | CCCCC1OC(=O)c2cc(NC(=O)CO[N+](=O)[O-])ccc21 (configuration not stated) | 22.2 | – | – | – |
| 12.88 | 1180 (≈ 380 µg/mL) | CCCCC1OC(=O)c2cc(NC(=O)CCO[N+](=O)[O-])ccc21 (configuration not stated) | 30.4 | 23.1 | 2 | 2 |
| 7.1 | – | CCCCC1OC(=O)c2cc(NC(=O)CCCO[N+](=O)[O-])ccc21 (configuration not stated) | 28.6 | – | – | – |
| 1.82 | – | CCCCC1OC(=O)c2cc(NC(=O)c3ccccc3OCCO[N+](=O)[O-])ccc21 (configuration not stated) | 15.2 | – | – | – |
| 2.21 | – | CCCCC1OC(=O)c2cc(NC(=O)c3ccc(OCCO[N+](=O)[O-])cc3)ccc21 (configuration not stated) | 20 | – | – | – |
| 6.82 | – | CCCCC1OC(=O)c2cc(NC(=O)c3cccc(OCCO[N+](=O)[O-])c3)ccc21 (configuration not stated) | 26.6 | – | – | – |
| 2.18 | 580 (≈ 248 µg/mL) | CCCCC1OC(=O)c2cc(NC(=O)c3ccccc3OCCCO[N+](=O)[O-])ccc21 (configuration not stated) | 16.7 | – | – | – |
| 3.88 | 750 (≈ 321 µg/mL) | CCCCC1OC(=O)c2cc(NC(=O)c3ccc(OCCCO[N+](=O)[O-])cc3)ccc21 (configuration not stated) | 22.8 | – | – | – |
| 7.27 | 1060 (≈ 454 µg/mL) | CCCCC1OC(=O)c2cc(NC(=O)c3cccc(OCCCO[N+](=O)[O-])c3)ccc21 (configuration not stated) | 28.8 | – | – | – |
| – | – | CCCCC1OC(=O)c2cc(NC(=O)c3ccccc3OCCCCO[N+](=O)[O-])ccc21 (configuration not stated) | 13.6 | – | – | – |
| – | – | CCCCC1OC(=O)c2cc(NC(=O)c3ccc(OCCCCO[N+](=O)[O-])cc3)ccc21 (configuration not stated) | 18.2 | – | – | – |
| – | – | CCCCC1OC(=O)c2cc(NC(=O)c3cccc(OCCCCO[N+](=O)[O-])c3)ccc21 (configuration not stated) | 21.6 | – | – | – |
| – | 540 (≈ 103 µg/mL) | CCCCC1OC(=O)c2ccccc21 (racemic) [RAC-3-N-BUTYLPHTHALIDE] | 15.7 | – | – | – |
| – | – | Clc1ccccc1CN1CCc2sccc2C1 [TICLOPIDINE] | 26.4 | – | – | – |
